Measurements reported in ChEMBL document CHEMBL1649442, “Genetic determinants of resistance to fusidic acid among clinical bacteremia isolates of Staphylococcus aureus” (2009).
Converted amounts (≈) assume the structure as drawn.

How the values were obtained:
Assay type in all cases: functional
Staphylococcus aureus [1] = assay: Antimicrobial activity against Staphylococcus aureus isolate 28416 expressing FusC by Etest
Staphylococcus aureus [2] = assay: Antimicrobial activity against Staphylococcus aureus isolate 28084 expressing FusC and harboring pMW2 carrying cadX coding sequence by Etest
Staphylococcus aureus [3] = assay: Antimicrobial activity against Staphylococcus aureus isolate 27657 expressing FusC by Etest
Staphylococcus aureus [4] = assay: Antimicrobial activity against cadX coding sequence deficient Staphylococcus aureus isolate 28335 expressing FusC C90T mutant and harboring pMW2 by Etest
Staphylococcus aureus [5] = assay: Antimicrobial activity against Staphylococcus aureus isolate 27980 expressing FusB and harboring pUB101 carrying cadX coding sequence by Etest
Staphylococcus aureus [6] = assay: Antimicrobial activity against Staphylococcus aureus isolate 28130 expressing FusA Leu461Ser mutant pMW2 carrying cadX coding sequence by Etest
Staphylococcus aureus [7] = assay: Antimicrobial activity against cadX coding sequence deficient Staphylococcus aureus isolate 28150 expressing FusC and harboring pMW2 by Etest
Staphylococcus aureus [8] = assay: Antimicrobial activity against Staphylococcus aureus RN4220 transformed with Staphylococcus aureus isolate 27971 carrying pUB101 expressing cadX coding sequence by Etest
Outline: (§1)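 Plasmid DNA was extracted from each clinical bacteremia isolate after overnight growth in LB with 0.5% glycine, using lysostaphin/lysozyme/proteinase K lysis and alkaline lysis. It was electroporated into restriction-negative S. aureus RN4220 (2.3 kV, 25 μF, 100 Ω) and transformants were selected on NYE agar with ampicillin 1 μg/ml at 37°C. Fusidic acid MIC was read by Etest on Mueller-Hinton agar following the manufacturer's instructions.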

Staphylococcus aureus [9] = assay: Antimicrobial activity against Staphylococcus aureus isolate 27971 expressing FusB and harboring pUB101 carrying cadX coding sequence by Etest
Staphylococcus aureus [10] = assay: Antimicrobial activity against cadXD coding sequence deficient Staphylococcus aureus isolate 27624 expressing FusB by Etest
Outline: (§2)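 Fusidic acid-resistant S. aureus bacteremia clinical isolates, originally from Statens Serum Institut. MIC read by Etest on Mueller-Hinton agar, following the manufacturer's instructions. Liquid cultures grown in LB at 37°C with shaking at 200 rpm. fusB and cadXD presence checked by PCR and sequencing.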

Staphylococcus aureus [11] = assay: Antimicrobial activity against Staphylococcus aureus RN4220 transformed with Staphylococcus aureus isolate 27624 carrying pUB101 expressing cadX coding sequence by Etest; outline: as §1
Staphylococcus aureus [12] = assay: Antimicrobial activity against cadXD coding sequence deficient Staphylococcus aureus isolate 27856 expressing FusB by Etest; outline: as §2
Staphylococcus aureus [13] = assay: Antimicrobial activity against cadXD coding sequence deficient Staphylococcus aureus isolate 27980 expressing FusB by Etest; outline: as §2
Staphylococcus aureus [14] = assay: Antimicrobial activity against Staphylococcus aureus isolate 28444 expressing FusB and harboring pUB101 carrying cadX coding sequence by Etest
Staphylococcus aureus [15] = assay: Antimicrobial activity against cadXD coding sequence deficient Staphylococcus aureus isolate 28332 expressing FusB by Etest; outline: as §2
Staphylococcus aureus [16] = assay: Antimicrobial activity against Staphylococcus aureus isolate 27856 expressing FusB and harboring pUB101 carrying cadX coding sequence by Etest
Staphylococcus aureus [17] = assay: Antimicrobial activity against cadX coding sequence deficient Staphylococcus aureus isolate 27768 expressing FusA Leu461Ser mutant and harboring pMW2 by Etest
Staphylococcus aureus [18] = assay: Antimicrobial activity against cadX coding sequence deficient Staphylococcus aureus isolate 27962 expressing FusA Met453Ile mutant and harboring pMW2 by Etest
Staphylococcus aureus [19] = assay: Antimicrobial activity against cadXD coding sequence deficient Staphylococcus aureus isolate 28444 expressing FusB by Etest; outline: as §2
Staphylococcus aureus [20] = assay: Antimicrobial activity against cadXD coding sequence deficient Staphylococcus aureus isolate 27971 expressing FusB by Etest; outline: as §2
Staphylococcus aureus [21] = assay: Antimicrobial activity against Staphylococcus aureus isolate 28362 expressing FusA Val90Ile mutant by Etest
Staphylococcus aureus [22] = assay: Antimicrobial activity against Staphylococcus aureus RN4220 transformed with Staphylococcus aureus isolate 27856 carrying pUB101 expressing cadX coding sequence by Etest; outline: as §1
Staphylococcus aureus [23] = assay: Antimicrobial activity against Staphylococcus aureus isolate 28332 expressing FusB and harboring pUB101 carrying cadX coding sequence by Etest
Staphylococcus aureus [24] = assay: Antimicrobial activity against Staphylococcus aureus isolate 27624 expressing FusB and harboring pUB101 carrying cadX coding sequence by Etest
Staphylococcus aureus [25] = assay: Antimicrobial activity against Staphylococcus aureus RN4220 transformed with Staphylococcus aureus isolate 28332 carrying pUB101 cadX coding sequence by Etest; outline: as §1
Staphylococcus aureus [26] = assay: Antimicrobial activity against Staphylococcus aureus isolate 27731 expressing FusA Ala71Val, Asp189Gly, Pro406Leu mutant and harboring pMW2 carrying cadX coding sequence by Etest
Staphylococcus aureus [27] = assay: Antimicrobial activity against Staphylococcus aureus RN4220 transformed with Staphylococcus aureus isolate 27980 carrying pUB101 expressing cadX coding sequence by Etest; outline: as §1
Staphylococcus aureus [28] = assay: Antimicrobial activity against cadX coding sequence deficient Staphylococcus aureus isolate 28400 expressing FusC C90T mutant and harboring pMW2 by Etest
Staphylococcus aureus [29] = assay: Antimicrobial activity against cadX coding sequence deficient Staphylococcus aureus isolate 28410 expressing FusC C90T mutant and harboring pMW2 by Etest
Staphylococcus aureus [30] = assay: Antimicrobial activity against Staphylococcus aureus RN4220 transformed with Staphylococcus aureus isolate 28444 carrying pUB101 expressing cadX coding sequence by Etest; outline: as §1
Staphylococcus aureus [31] = assay: Antimicrobial activity against cadX coding sequence deficient Staphylococcus aureus isolate 28414 expressing FusC C90T mutant and harboring pMW2 by Etest
Staphylococcus aureus [32] = assay: Antimicrobial activity against Staphylococcus aureus isolate 27844 expressing FusA Ala376Val, Leu461Phe, Asp463Gly, Ala655Pro mutant and harboring pMW2 carrying cadX coding sequence by Etest

Compound: CC(=O)O[C@H]1C[C@@]2(C)[C@@H](C[C@@H](O)[C@H]3[C@@]4(C)CC[C@@H](O)[C@@H](C)[C@@H]4CC[C@@]32C)/C1=C(\CCC=C(C)C)C(=O)O [FUSIDIC ACID]
- MIC (Staphylococcus aureus [1]): 8 µg/mL (≈ 15.5 µM)
- MIC (Staphylococcus aureus [2]): 12 µg/mL (≈ 23.2 µM)
- MIC (Staphylococcus aureus [3]): 8 µg/mL (≈ 15.5 µM)
- MIC (Staphylococcus aureus [4]): 8 µg/mL (≈ 15.5 µM)
- MIC (Staphylococcus aureus [5]): 12 µg/mL (≈ 23.2 µM)
- MIC (Staphylococcus aureus [6]): 6 µg/mL (≈ 11.6 µM)
- MIC (Staphylococcus aureus [7]): 8 µg/mL (≈ 15.5 µM)
- MIC (Staphylococcus aureus [8]): 8 µg/mL (≈ 15.5 µM)
- MIC (Staphylococcus aureus [9]): 8 µg/mL (≈ 15.5 µM)
- MIC (Staphylococcus aureus [10]): 0.094 µg/mL (≈ 0.182 µM)
- MIC (Staphylococcus aureus [11]): 8 µg/mL (≈ 15.5 µM)
- MIC (Staphylococcus aureus [12]): 0.094 µg/mL (≈ 0.182 µM)
- MIC (Staphylococcus aureus [13]): 0.094 µg/mL (≈ 0.182 µM)
- MIC (Staphylococcus aureus [14]): 12 µg/mL (≈ 23.2 µM)
- MIC (Staphylococcus aureus [15]): 0.125 µg/mL (≈ 0.242 µM)
- MIC (Staphylococcus aureus [16]): 8 µg/mL (≈ 15.5 µM)
- MIC (Staphylococcus aureus [17]): 8 µg/mL (≈ 15.5 µM)
- MIC (Staphylococcus aureus [18]): 4 µg/mL (≈ 7.74 µM)
- MIC (Staphylococcus aureus [19]): 0.064 µg/mL (≈ 0.124 µM)
- MIC (Staphylococcus aureus [20]): 0.094 µg/mL (≈ 0.182 µM)
- MIC (Staphylococcus aureus [21]): 8 µg/mL (≈ 15.5 µM)
- MIC (Staphylococcus aureus [22]): 8 µg/mL (≈ 15.5 µM)
- MIC (Staphylococcus aureus [23]): 12 µg/mL (≈ 23.2 µM)
- MIC (Staphylococcus aureus [24]): 6 µg/mL (≈ 11.6 µM)
- MIC (Staphylococcus aureus [25]): 8 µg/mL (≈ 15.5 µM)
- MIC (Staphylococcus aureus [26]): 8 µg/mL (≈ 15.5 µM)
- MIC (Staphylococcus aureus [27]): 8 µg/mL (≈ 15.5 µM)
- MIC (Staphylococcus aureus [28]): 6 µg/mL (≈ 11.6 µM)
- MIC (Staphylococcus aureus [29]): 6 µg/mL (≈ 11.6 µM)
- MIC (Staphylococcus aureus [30]): 8 µg/mL (≈ 15.5 µM)
- MIC (Staphylococcus aureus [31]): 6 µg/mL (≈ 11.6 µM)
- MIC (Staphylococcus aureus [32]): 256 µg/mL (≈ 495 µM)
